In ChEMBL document CHEMBL1255494, “In vivo comparison of the pharmacodynamic targets for echinocandin drugs against Candida species” (Antimicrob Agents Chemother, 2010):
Values after ≈ are worked out from the molar mass of the structure shown. *1 amine or outer side, *2 acyl side, *3 side chain or, on linkers, in order; H or OH if unused. Where a SMILES comes first, the peptide text is derived from it. Bridges are numbered along the chain shown (N, C = ends). [ ]: non-standard residue; d: D form. The star is where a group is joined. hTyr(3S-OH,4S-OH,3'-OSO3H) = N[C@H](C(=O)O)[C@H](O)[C@@H](O)c1ccc(O)c(OS(=O)(=O)O)c1; Orn(4R-OH,5R-OH) = O=C([C@H](C[C@@H](O)[C@@H](O)N[*:3])N[*:1])[*:2]; Pro(3S-OH,4S-Me) = C[C@H]1CN[C@H](C(=O)O)[C@H]1O; X1 = CCCCCOc1ccc(-c2cc(-c3ccc(C(=O)*)cc3)no2)cc1; Gln(3R-OH) = NC(=O)C[C@@H](O)[C@H](N)C(=O)O; Hyp = O=C(O)[C@@H]1C[C@@H](O)CN1

Legend:
Candida parapsilosis [1] = assay: Antifungal activity against Candida parapsilosis 20477.078 after 24 hrs; type: functional; settings: Lodderomyces parapsilosis, 20477.078, 24 h
Outline: (§1)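 MICs by CLSI M27-A3 broth dilution in RPMI 1640, inoculum 0.5 × 10³ to 2.5 × 10³ cells/ml, 35°C. Read visually at 24 h as the lowest concentration giving ≥50% growth reduction versus control. Run on three occasions in duplicate and reported as the mean. C. krusei ATCC 6258 and C. parapsilosis ATCC 22019 served as QC strains.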

Candida albicans [2] = assay: Fungistatic activity against Candida albicans infected in neutropenic ICR Swiss mouse after 24 hrs; type: functional
Outline: (§2)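 Female ICR Swiss mice, neutropenic via cyclophosphamide s.c. (150 mg/kg day −4, 100 mg/kg day −1 and day +2), infected by tail-vein injection of clinical isolates 2 h before therapy. Intraperitoneal dosing every 24 h for 4 days, 4–6 dose levels from 0.078 to 160 mg/kg, 3 mice per regimen. Kidney CFU counted at 96 h. Sigmoid dose-effect fit gives static dose and 1 log kill dose relative to burden at start of therapy.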

Candida albicans [3] = assay: Antifungal activity against Candida albicans infected in ICR Swiss mouse; type: functional; outline: as §2
Candida metapsilosis = assay: Antifungal activity against Candida metapsilosis 20463.02 after 24 hrs; type: functional; settings: Lodderomyces metapsilosis, 20463.02, 24 h; outline: as §1
Candida albicans [4] = assay: Antifungal activity against Candida albicans 580 after 24 hrs; type: functional; settings: Candida albicans, 580, 24 h
Outline: (§3)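 Broth microdilution per CLSI M27-A3 in RPMI 1640; inoculum 0.5 × 10³ to 2.5 × 10³ cells/ml, 35°C. […] Three separate occasions in duplicate, mean reported; C. krusei ATCC 6258 and C. parapsilosis ATCC 22019 as daily QC.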

Candida parapsilosis [5] = assay: Antifungal activity against Candida parapsilosis infected in ICR Swiss mouse assessed log reduction in bacterial count […]; type: functional; outline: as §2
Candida parapsilosis [6] = assay: Antifungal activity against Candida parapsilosis 20450.096 after 24 hrs; type: functional; settings: Lodderomyces parapsilosis, 20450.096, 24 h; outline: as §1
[7] = Ratio of AUC (0 to 24 hrs) in Candida parapsilosis infected neutropenic ICR Swiss mouse to MIC for Candida parapsilosis at 1 log kill dose after 24 hrs; type: functional
Outline: (§4)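 Neutropenic mice were infected iv and treated 2 h later. Four to six ip dose levels (0.078–160 mg/kg) were given every 24 h for 4 days, 3 mice per regimen. Kidney CFU were counted at 96 h. A sigmoid dose-effect model gave the static and 1-log-kill doses relative to burden at therapy start.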

Nakaseomyces glabratus [8] = assay: Antifungal activity against Candida glabrata 513 after 24 hrs; type: functional; settings: Nakaseomyces glabratus, 513, 24 h; outline: as §3
[9] = Ratio of AUC (0 to 24 hrs) in Candida glabrata infected neutropenic ICR Swiss mouse to MIC for Candida glabrata at 1 log kill dose after 24 hrs; type: functional; outline: as §4
[10] = Ratio of fAUC (0 to 24 hrs) in Candida parapsilosis infected neutropenic ICR Swiss mouse to MIC for Candida parapsilosis at 1 log kill dose after 24 hrs; type: functional
[11] = Ratio of AUC (0 to 24 hrs) in Candida albicans infected neutropenic ICR Swiss mouse to MIC for Candida albicans at static dose after 24 hrs; type: functional; outline: as §4
Candida parapsilosis [12] = assay: Antifungal activity against Candida parapsilosis 20557.012 after 24 hrs; type: functional; settings: Lodderomyces parapsilosis, 20557.012, 24 h; outline: as §1
[13] = Ratio of fAUC (0 to 24 hrs) in Candida glabrata infected neutropenic ICR Swiss mouse to MIC for Candida glabrata at static dose after 24 hrs; type: functional
Nakaseomyces glabratus [14] = assay: Antifungal activity against Candida glabrata infected in neutropenic ICR Swiss mouse assessed log reduction in bacterial count […]; type: functional; outline: as §2
Nakaseomyces glabratus [15] = assay: Antifungal activity against Candida glabrata 5376 after 24 hrs; type: functional; settings: Nakaseomyces glabratus, 5376, 24 h; outline: as §3
[16] = Ratio of AUC (0 to 24 hrs) in Candida parapsilosis infected neutropenic ICR Swiss mouse to MIC for Candida parapsilosis at static dose after 24 hrs; type: functional; outline: as §4
Nakaseomyces glabratus [17] = assay: Antifungal activity against Candida glabrata 33609 after 24 hrs; type: functional; settings: Nakaseomyces glabratus, 33609, 24 h; outline: as §3
[18] = Ratio of fAUC (0 to 24 hrs) in Candida albicans infected neutropenic ICR Swiss mouse to MIC for Candida albicans at 1 log kill dose after 24 hrs; type: functional
[19] = Ratio of fAUC (0 to 24 hrs) in Candida albicans infected neutropenic ICR Swiss mouse to MIC for Candida albicans at static dose after 24 hrs; type: functional
Nakaseomyces glabratus [20] = assay: Antifungal activity against Candida glabrata 37661 after 24 hrs; type: functional; settings: Nakaseomyces glabratus, 37661, 24 h; outline: as §1
Candida albicans [21] = assay: Antifungal activity against Candida albicans 98-17 after 24 hrs; type: functional; settings: 98-17, 24 h; outline: as §1
Candida parapsilosis [22] = assay: Antifungal activity against Candida parapsilosis 20489.085 after 24 hrs; type: functional; settings: Lodderomyces parapsilosis, 20489.085, 24 h; outline: as §3
Candida albicans [23] = assay: Antifungal activity against Candida albicans K1 after 24 hrs; type: functional; settings: K1, 24 h; outline: as §3
[24] = AUC (0 to 24 hrs) in Candida albicans infected neutropenic ICR Swiss mouse at 20 mg/kg, ip; type: ADME, organism-based; parameters: time < 24 hr, dose 20 mg/kg, route intraperitoneal; settings: plasma
Outline: (§5)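 Neutropenic female ICR Swiss mice (cyclophosphamide sc at 150 mg/kg on day −4, 100 mg/kg on day −1 and day +2) infected iv via tail vein with Candida; single ip doses of 5, 20 or 80 mg/kg. Serum drawn from 3 mice per time point at eight time points and assayed by microbiologic assay (C. albicans K1) or […]. Noncompartmental analysis; AUC by trapezoidal rule.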

Nakaseomyces glabratus [25] = assay: Antifungal activity against Candida glabrata 5592 after 24 hrs; type: functional; settings: Nakaseomyces glabratus, 5592, 24 h; outline: as §3
Candida parapsilosis [26] = assay: Antifungal activity against Candida parapsilosis 20477.048 after 24 hrs; type: functional; settings: Lodderomyces parapsilosis, 20477.048, 24 h; outline: as §1
Candida parapsilosis [27] = assay: Antifungal activity against Candida parapsilosis 20562.03 after 24 hrs; type: functional; settings: Lodderomyces parapsilosis, 20562.03, 24 h; outline: as §1
[28] = Ratio of AUC (0 to 24 hrs) in Candida glabrata infected neutropenic ICR Swiss mouse to MIC for Candida glabrata at static dose after 24 hrs; type: functional; outline: as §4
Candida parapsilosis [29] = assay: Antifungal activity against Candida parapsilosis 20423.072 after 24 hrs; type: functional; settings: Lodderomyces parapsilosis, 20423.072, 24 h; outline: as §1
Candida parapsilosis [30] = assay: Fungistatic activity against Candida parapsilosis infected in neutropenic ICR Swiss mouse after 24 hrs; type: functional; outline: as §2
Nakaseomyces glabratus [31] = assay: Antifungal activity against Candida glabrata 33616 after 24 hrs; type: functional; settings: Nakaseomyces glabratus, 33616, 24 h; outline: as §1
Nakaseomyces glabratus [32] = assay: Antifungal activity against Candida glabrata 34341 after 24 hrs; type: functional; settings: Nakaseomyces glabratus, 34341, 24 h; outline: as §1
[33] = AUC (0 to 24 hrs) in Candida albicans infected neutropenic ICR Swiss mouse at 5 mg/kg, ip; type: ADME, organism-based; parameters: time < 24 hr, dose 5 mg/kg, route intraperitoneal; settings: plasma; outline: as §5
Candida parapsilosis [34] = assay: Antifungal activity against Candida parapsilosis 20519.069 after 24 hrs; type: functional; settings: Lodderomyces parapsilosis, 20519.069, 24 h; outline: as §1
Candida parapsilosis [35] = assay: Antifungal activity against Candida parapsilosis 20553.009 after 24 hrs; type: functional; settings: Lodderomyces parapsilosis, 20553.009, 24 h; outline: as §1
Candida parapsilosis [36] = assay: Antifungal activity against Candida parapsilosis 20435.057 after 24 hrs; type: functional; settings: Lodderomyces parapsilosis, 20435.057, 24 h; outline: as §1

## CCCCCOc1ccc(-c2cc(-c3ccc(C(=O)N[C@H]4C[C@@H](O)[C@@H](O)NC(=O)[C@@H]5[C@@H](O)[C@@H](C)CN5C(=O)[C@H]([C@H](O)CC(N)=O)NC(=O)[C@H]([C@H](O)[C@@H](O)c5ccc(O)c(OS(=O)(=O)O)c5)NC(=O)[C@@H]5C[C@@H](O)CN5C(=O)[C@H]([C@@H](C)O)NC4=O)cc3)no2)cc1 [MICAFUNGIN] (X1-[Orn(4R-OH,5R-OH)]T[Hyp][hTyr(3S-OH,4S-OH,3'-OSO3H)][Gln(3R-OH)][Pro(3S-OH,4S-Me)]; lactam 1-C)
Candida parapsilosis [1]
  MIC: 0.5 µg/mL (≈ 0.394 µM)
Candida albicans [2]
  Activity: 2.79 mg/kg
Candida albicans [3]
  Emax: 7.2 log10 CFU/kidneys
Candida albicans [3]; Candida albicans
  ED50: 18.9 mg/kg
Candida metapsilosis
  MIC: 0.12 µg/mL (≈ 0.0945 µM)
Candida albicans [4]
  MIC: 0.008 µg/mL (≈ 0.0063 µM)
Candida parapsilosis [5]
  Activity: 55.8 mg/kg
Candida parapsilosis [6]
  MIC: 0.25 µg/mL (≈ 0.197 µM)
[7]
  Ratio: 3090
Nakaseomyces glabratus [8]
  MIC: 0.016 µg/mL (≈ 0.0126 µM)
[9]
  Ratio: 3778
[10]
  Ratio: 7.73
[11]
  Ratio: 5299
Candida parapsilosis [12]
  MIC: 0.25 µg/mL (≈ 0.197 µM)
[13]
  Ratio: 3.9
Nakaseomyces glabratus [14]
  Activity: 5.88 mg/kg
Nakaseomyces glabratus [15]
  MIC: 0.008 µg/mL (≈ 0.0063 µM)
[16]
  Ratio: 1981
Nakaseomyces glabratus [17]
  MIC: 0.016 µg/mL (≈ 0.0126 µM)
[18]
  Ratio: 25.2
[19]
  Ratio: 12.7
Nakaseomyces glabratus [20]
  MIC: 0.25 µg/mL (≈ 0.197 µM)
Candida albicans [21]
  MIC: 0.03 µg/mL (≈ 0.0236 µM)
Candida parapsilosis [22]
  MIC: 0.12 µg/mL (≈ 0.0945 µM)
Candida albicans [23]
  MIC: 0.016 µg/mL (≈ 0.0126 µM)
[24]
  AUC(0-t) at 24 h: 520 µg·h/mL
Nakaseomyces glabratus [25]
  MIC: 0.016 µg/mL (≈ 0.0126 µM)
Candida parapsilosis [26]
  MIC: 0.5 µg/mL (≈ 0.394 µM)
Candida parapsilosis [27]
  MIC: 0.5 µg/mL (≈ 0.394 µM)
[28]
  Ratio: 1542
Candida parapsilosis [29]
  MIC: 0.25 µg/mL (≈ 0.197 µM)
Candida parapsilosis [30]
  Activity: 32.3 mg/kg
Nakaseomyces glabratus [31]
  MIC: 0.25 µg/mL (≈ 0.197 µM)
Nakaseomyces glabratus [32]
  MIC: 0.06 µg/mL (≈ 0.0472 µM)
[33]
  AUC(0-t) at 24 h: 138 µg·h/mL
Candida parapsilosis [34]
  MIC: 1 µg/mL (≈ 0.787 µM)
Candida parapsilosis [35]
  MIC: 1 µg/mL (≈ 0.787 µM)
Candida parapsilosis [36]
  MIC: 0.5 µg/mL (≈ 0.394 µM)
